Test results as given in ChEMBL document CHEMBL3259739, “Synthesis and structure-activity relationship of trisubstituted thiazoles as Cdc7 kinase inhibitors” (Eur J Med Chem, 2014).

Key:
[1] = target: T1, CDC7/DBF4 (Cell division cycle 7-related protein kinase/Activator of S phase kinase) (Homo sapiens, UniProt O00311); assay: Inhibition of Cdc7/Dbf4 (unknown origin)-mediated phosphorylation of MCM2 by protein-A luminescent proximity homogenous assay; assay type: protein-complex assay
[2] = Intrinsic clearance in rat liver microsomes at 1 uM after 30 mins by reverse phase HPLC analysis in presence of NADPH; assay type: ADME; settings: read-out: CLH
Method in brief: (§1)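 Reactions were stopped with MeCN after 0 or 30 min. Samples were analysed by reverse-phase HPLC–tandem MS to give intrinsic clearance (µl/min/mg).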

[3] = target: Cyclin-dependent kinase 2/cyclin E1 (Homo sapiens, UniProt P24941); assay: Inhibition of CDK2/Cyclin-E (unknown origin) using maltose binding protein as substrate by HTRF assay; assay type: protein-complex assay
[4] = Intrinsic clearance in human liver microsomes at 1 uM after 30 mins by reverse phase HPLC analysis in presence of NADPH; assay type: ADME; settings: read-out: CLH; method in brief: as §1
[5] = target: T1, CDC7/DBF4 (Cell division cycle 7-related protein kinase/Activator of S phase kinase); assay: Inhibition of Cdc7/Dbf4 in human HCT116 cells assessed as reduction of MCM2 phosphorylation after 14 hrs; assay type: cell-based, HCT-116
Method in brief: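 HCT-116 cells were exposed to inhibitor across a 22-point dose response for 14 h. They were then immunostained for phospho-serine MCM2 using an Alexa Fluor 488 secondary, with a Hoechst nuclear counterstain. The percentage of cells with phospho-MCM2 signal above a threshold was scored by high-content imaging, and IC50 values were derived from that.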

[6] = target: CDC7/DBF4 (Cell division cycle 7-related protein kinase/Activator of S phase kinase) (Homo sapiens) (UniProt Q9UBU7+O00311); assay: Ratio of IC50 for Cdc7/Dbf4 in human HCT116 cells to IC50 for Cdc7/Dbf4 (unknown origin); assay type: cell-based; settings: HCT-116
[7] = species: Homo sapiens; assay: Selectivity ratio of IC50 for CDK2/Cyclin-E (unknown origin) to IC50 for Cdc7/Dbf4 (unknown origin)

T1 sequence (Q9UBU7 whole entry): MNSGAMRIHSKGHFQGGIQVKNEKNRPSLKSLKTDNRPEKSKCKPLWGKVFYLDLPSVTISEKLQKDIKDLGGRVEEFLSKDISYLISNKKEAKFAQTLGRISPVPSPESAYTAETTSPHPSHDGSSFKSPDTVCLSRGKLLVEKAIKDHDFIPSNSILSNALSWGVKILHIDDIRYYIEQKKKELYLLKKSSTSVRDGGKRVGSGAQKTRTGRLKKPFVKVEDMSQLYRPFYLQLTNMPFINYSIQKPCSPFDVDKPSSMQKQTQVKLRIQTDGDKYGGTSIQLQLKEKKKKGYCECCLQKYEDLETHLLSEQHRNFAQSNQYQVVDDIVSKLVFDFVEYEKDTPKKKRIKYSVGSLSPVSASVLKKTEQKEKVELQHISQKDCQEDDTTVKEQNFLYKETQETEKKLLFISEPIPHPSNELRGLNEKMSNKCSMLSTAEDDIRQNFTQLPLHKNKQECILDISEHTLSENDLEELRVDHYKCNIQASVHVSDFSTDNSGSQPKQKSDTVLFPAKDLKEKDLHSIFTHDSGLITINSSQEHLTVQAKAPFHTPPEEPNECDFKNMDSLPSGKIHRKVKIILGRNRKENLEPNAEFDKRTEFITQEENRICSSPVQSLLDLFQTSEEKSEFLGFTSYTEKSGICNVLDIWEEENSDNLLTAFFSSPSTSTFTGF
T1 sequence (O00311 whole entry): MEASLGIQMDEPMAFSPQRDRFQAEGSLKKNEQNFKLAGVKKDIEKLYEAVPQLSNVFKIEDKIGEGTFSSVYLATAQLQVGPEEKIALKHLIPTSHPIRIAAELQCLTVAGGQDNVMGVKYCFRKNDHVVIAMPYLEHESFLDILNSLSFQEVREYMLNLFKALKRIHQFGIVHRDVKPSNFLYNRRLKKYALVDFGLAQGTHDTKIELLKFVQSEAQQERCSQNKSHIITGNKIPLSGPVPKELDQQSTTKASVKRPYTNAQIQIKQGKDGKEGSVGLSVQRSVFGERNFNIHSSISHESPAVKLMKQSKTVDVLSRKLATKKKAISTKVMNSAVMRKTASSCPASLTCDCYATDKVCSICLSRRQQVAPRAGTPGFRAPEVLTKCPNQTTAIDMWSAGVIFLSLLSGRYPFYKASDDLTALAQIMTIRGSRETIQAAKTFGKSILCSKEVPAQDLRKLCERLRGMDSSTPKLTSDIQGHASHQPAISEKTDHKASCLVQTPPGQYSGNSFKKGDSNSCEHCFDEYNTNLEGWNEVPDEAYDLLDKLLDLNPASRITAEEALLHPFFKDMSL
Chain of CDC7/DBF4 (Cell division cycle 7-related protein kinase/Activator of S phase kinase) (Homo sapiens) (O00311 whole entry, looked up): as the sequence (O00311 whole entry) above
Chain of CDC7/DBF4 (Cell division cycle 7-related protein kinase/Activator of S phase kinase) (Homo sapiens) (Q9UBU7 whole entry, looked up): as the sequence (Q9UBU7 whole entry) above

Structure (SMILES)	IC50 [1]	microsomal CLint at 1 µM [2]	IC50 [3]	microsomal CLint at 1 µM [4]	IC50 [5]	Ratio IC50 [6]	Ratio IC50 [7]
CN(C)c1nc(-c2ccnc(N)n2)sc1C(N)=O	0.0205 µM	26 µL/min/mg	18.2 µM	23 µL/min/mg	1.87 µM	–	–
CCOC(=O)c1sc(-c2ccncc2)nc1OC	17.2 µM	–	> 125 µM	–	–	–	–
CCOC(=O)c1sc(-c2ccncc2)nc1NC	7.35 µM	–	> 125 µM	–	–	–	–
CCOC(=O)c1sc(-c2cnccn2)nc1O	26.5 µM	–	> 125 µM	–	–	–	–
CCOC(=O)c1sc(-c2ccncc2)nc1-c1ccc(OC)cc1Cl	0.855 µM	–	> 125 µM	–	–	–	–
CCOC(=O)c1sc(-c2cccnc2)nc1O	32 µM	–	> 125 µM	–	–	–	–
CCOC(=O)c1sc(-c2ccncc2)nc1C	25.1 µM	–	> 125 µM	–	–	–	–
CCOC(=O)c1sc(-c2ccnc(CC)c2)nc1O	7.5 µM	–	> 125 µM	–	–	–	–
CCOC(=O)c1cnc(-c2ccncc2)s1	24 µM	–	> 125 µM	–	–	–	–
CCOC(=O)c1sc(-c2ccncc2)nc1-c1ccccc1Cl	0.529 µM	–	> 125 µM	–	–	–	–
NC(=O)c1sc(-c2ccnc(N)n2)nc1-c1ccccc1F	0.0178 µM	< 14 µL/min/mg	> 125 µM	< 14 µL/min/mg	1.07 µM	–	–
CCOC(=O)c1sc(-c2ccncc2)nc1-c1ccc2ccccc2c1	> 125 µM	–	> 125 µM	–	–	–	–
NC(=O)c1sc(-c2ccncc2)nc1-c1ccc(Cl)cc1Cl	0.0143 µM	–	0.7 µM	–	11.5 µM	> 100	–
c1ccc(-c2nc(-c3ccncc3)sc2-c2nn[nH]n2)cc1	0.452 µM	–	> 125 µM	–	–	–	–
NNC(=O)c1sc(-c2ccncc2)nc1-c1ccccc1	0.472 µM	–	> 125 µM	–	–	–	–
CCOC(=O)c1sc(-c2ccncc2)nc1NCc1ccccc1	38.3 µM	–	> 125 µM	–	–	–	–
CCOC(=O)c1sc(C(C)(C)C)nc1O	> 125 µM	–	> 125 µM	–	–	–	–
c1ccc(-c2nc(-c3ccncc3)sc2-c2nnco2)cc1	3.87 µM	–	> 125 µM	–	–	–	–
N#Cc1sc(-c2ccncc2)nc1-c1ccccc1	10.3 µM	–	> 125 µM	–	–	–	–
CCOC(=O)c1sc(-c2ccncc2)nc1-c1cccc(Cl)c1Cl	0.451 µM	–	> 125 µM	–	–	–	–
Cc1ccc(-c2nc(-c3ccnc(N)n3)sc2C(N)=O)c(Cl)c1	0.00604 µM	140 µL/min/mg	7.03 µM	< 14 µL/min/mg	1.4 µM	–	–
CCOC(=O)c1sc(-c2ccncc2)nc1-c1cccnc1	8.29 µM	–	> 125 µM	–	–	–	–
CCOC(=O)c1sc(-c2ccnc(N)c2)nc1-c1ccccc1	19.9 µM	–	> 125 µM	–	–	–	–
O=C(NCc1ccccc1)c1sc(-c2ccncc2)nc1O	11.6 µM	–	52.1 µM	–	–	–	–
NC(=O)c1sc(-c2ccnc(N)n2)nc1-c1cc(Cl)cc(Cl)c1	0.0623 µM	69 µL/min/mg	> 125 µM	67 µL/min/mg	8.5 µM	–	–

Structure (SMILES)	IC50 [1]	microsomal CLint at 1 µM [2]	IC50 [3]	microsomal CLint at 1 µM [4]	IC50 [5]	Ratio IC50 [6]	Ratio IC50 [7]
NC(=O)c1sc(-c2ccnc(N)n2)nc1-c1ccccc1C(F)(F)F	0.0184 µM	< 14 µL/min/mg	34.9 µM	< 14 µL/min/mg	2.04 µM	–	–
CCOC(=O)c1sc(-c2ccncc2)nc1-c1ccc(Cl)cc1Cl	0.973 µM	–	> 125 µM	–	–	–	–
O=C(NO)c1sc(-c2ccncc2)nc1-c1ccccc1	1.69 µM	–	> 125 µM	–	–	–	–
CCOC(=O)c1sc(-c2ccncc2)nc1N(C)C	0.669 µM	–	> 125 µM	–	–	–	–
CCOC(=O)c1sc(-c2ccncc2)nc1N	4.2 µM	–	> 125 µM	–	–	–	–
CNC(=O)c1sc(-c2ccncc2)nc1O	8.98 µM	–	> 125 µM	–	–	–	–
CCOC(=O)c1sc(-c2ccncc2)nc1-c1ccc(F)cc1Cl	1.02 µM	–	> 125 µM	–	–	–	–
NC(=O)c1sc(-c2ccncc2)nc1-c1ccccc1	0.101 µM	–	34.2 µM	–	23.6 µM	> 100	–
CN(C)C(=O)c1sc(-c2ccncc2)nc1O	24.4 µM	–	> 125 µM	–	–	–	–
CCOC(=O)c1sc(-c2ccnc(N)n2)nc1O	0.0415 µM	–	> 125 µM	–	–	–	–
CCOC(=O)c1sc(-c2ccccc2)nc1O	46.7 µM	–	> 125 µM	–	–	–	–
CCOC(=O)c1sc(-c2ccc(OC)cc2)nc1O	> 125 µM	–	> 125 µM	–	–	–	–
CCOC(=O)c1sc(-c2ccncc2)nc1-c1ccccc1	20.5 µM	–	> 125 µM	–	–	–	–
O=C1Nc2ccccc2Nc2nc(-c3ccncc3)sc21	0.104 µM	–	1.2 µM	–	–	–	11
CCOC(=O)c1sc(-c2ccsc2)nc1O	29.6 µM	–	> 125 µM	–	–	–	–
CCOC(=O)c1sc(-c2ccncc2)nc1Nc1ccccc1	> 125 µM	–	> 125 µM	–	–	–	–
O=C(O)c1sc(-c2ccncc2)nc1-c1ccccc1	0.172 µM	–	> 125 µM	–	–	–	–
CCOC(=O)c1sc(-c2cc(N)ncn2)nc1-c1ccccc1	> 125 µM	–	> 125 µM	–	–	–	–
NC(=O)c1sc(-c2ccncc2)nc1O	0.115 µM	–	> 125 µM	–	> 50 µM	–	–
CCOC(=O)c1sc(-c2ccccn2)nc1O	> 125 µM	–	> 125 µM	–	–	–	–
NC(=O)c1sc(-c2ccnc(N)n2)nc1-c1cc(F)ccc1F	0.0328 µM	28 µL/min/mg	34.8 µM	< 14 µL/min/mg	3.62 µM	–	–
COc1nc(-c2ccncc2)sc1C(N)=O	0.0955 µM	–	5.71 µM	–	9.93 µM	> 100	–
O=C(O)c1sc(-c2ccncc2)nc1O	6.13 µM	–	> 125 µM	–	–	–	–
CCOC(=O)c1sc(-c2ccncc2)nc1-c1ccccc1O	3.22 µM	–	> 125 µM	–	–	–	–
